# In ChEMBL document CHEMBL1127309, “A novel and useful descriptor for hydrophobicity, partition coefficient micellar-water, and its application to a QSAR study of antiplatelet agents” (J Med Chem, 1994):
# Tests used:
# [1] = Retention time at 35 mM; format: ADME; conditions: 35000 µM
# Method in brief: (§1)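 Reversed-phase HPLC on a C8 column (4.6 × 100 mm, 10 µm) at room temperature (22-25 °C). The mobile phase was Brij35 micelle solution in 10 mM phosphate buffer, pH 4.01, run separately at 25, 30, 35 and 40 mM Brij35. NaNO₃ served as the dead-time marker.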
# [2] = Retention time at 40 mM; format: ADME; conditions: 40000 µM; method in brief: as §1
# Rattus norvegicus [3] = experiment: Tested for antiplatelet activity in rat by conversion of the original antiplatelet activity data (%) to antiplatelet activity values at 10 umol/kg; format: functional
# [4] = Retention time at 25 mM; format: ADME; conditions: 25000 µM; method in brief: as §1
# Rattus norvegicus [5] = experiment: Tested for inhibitory activity on rat platelet aggregation induced by collagen measured after 1 hr of oral administration of compound (10 mg/kg) in rat.; format: functional
# [6] = Retention time at 30 mM; format: ADME; conditions: 30000 µM; method in brief: as §1
# Rattus norvegicus [7] = experiment: Tested for inhibitory activity on rat platelet aggregation induced by collagen ex vivo measured after 1 hr of oral administration of compound (10 mg/kg) in rat.; format: functional
Compound,Retention time [1] [min],Retention time [2] [min],Retention time [4] [min],Retention time [6] [min],Log APA (Rattus norvegicus [3]),Inhibition (Rattus norvegicus [5]) [%],Inhibition (Rattus norvegicus [7]) [%]
COc1c(-c2nc(C)c(-c3cccnc3)[nH]2)cc(Cl)c2[nH]c(CCC(=O)O)nc12,3.27,3.1,3.68,3.47,0.4,6,–
CCOc1ccccc1-c1nc(C)c(-c2cccnc2)[nH]1,5.08,4.77,6.01,5.44,1.1,45,–
Cc1ccccc1-c1nc(C)c(-c2cccnc2)[nH]1,4.64,4.39,5.2,4.92,0.18,6,–
CNC(=O)Nc1ccccc1-c1nc(C)c(-c2cccnc2)[nH]1,5.35,5,6.34,5.78,1.1,46,–
Cc1[nH]c(-c2ccccc2F)nc1-c1cccnc1,7.13,6.57,8.75,7.84,1.4,98,–
Cc1[nH]c(-c2ccccc2N)nc1-c1cccnc1,3.21,3.07,3.58,3.37,0.8,25,–
CSc1ccccc1-c1nc(C)c(-c2cccnc2)[nH]1,6.46,6,7.65,7.01,0.95,32,–
Cc1[nH]c(-c2ccccc2Cl)nc1-c1cccnc1,7.17,6.64,8.63,7.83,0.38,9,–
COc1c(-c2nc(C)c(-c3cccnc3)[nH]2)cc(Cl)c2[nH]c(C)nc12,7.24,6.52,9.36,8.14,1.3,51,–
CCOC(=O)COc1ccccc1-c1nc(C)c(-c2cccnc2)[nH]1,6.57,6.18,9.21,7.12,0.6,12,–
COC(=O)Nc1ccccc1-c1nc(C)c(-c2cccnc2)[nH]1,7.27,6.7,8.79,7.94,1.4,–,73

# Further lines, with some results ahead:
Retention time [1] [min],Retention time [2] [min],Retention time [4] [min],Retention time [6] [min],Compound,Log APA (Rattus norvegicus [3]),Inhibition (Rattus norvegicus [5]) [%],Inhibition (Rattus norvegicus [7]) [%]
2.56,2.43,2.79,2.7,COc1c(-c2nc(C)c(-c3cccnc3)[nH]2)ccc2[nH]c(C)nc12,0.72,16,–
3.97,3.76,4.59,4.21,COc1ccccc1-c1nc(C)c(-c2cccnc2)[nH]1,1.1,49,–
4.05,3.79,4.69,4.36,COc1c(-c2nc(C)c(-c3cccnc3)[nH]2)cc2nc(C)[nH]c2c1Cl,1.4,63,–
2.06,1.99,2.23,2.16,COc1cc2[nH]c(C)nc2cc1-c1nc(C)c(-c2cccnc2)[nH]1,0.83,21,–
1.345,1.331,1.375,1.362,COc1cc2c(cc1-c1nc(C)c(-c3cccnc3)[nH]1)nc(O)n2C,0.57,11,–
1.28,1.271,1.3,1.294,Cc1nc2cc(-c3nc(C)c(-c4cccnc4)[nH]3)c(C)cc2[nH]1,0.74,18,–
3.19,3,3.56,3.41,Cc1nc2cc(Cl)c(-c3nc(C)c(-c4cccnc4)[nH]3)cc2[nH]1,0.68,15,–
2.5,2.41,2.75,2.6,COc1cc(OC)c(-c2nc(C)c(-c3cccnc3)[nH]2)cc1NC(C)=O,0.93,24,–
8.08,7.33,10.35,9.08,COc1cc(NC(C)=O)c([N+](=O)[O-])cc1-c1nc(C)c(-c2cccnc2)[nH]1,1.5,86,–
6.32,5.78,7.95,7.01,COc1cc(NC(C)=O)c(Cl)cc1-c1nc(C)c(-c2cccnc2)[nH]1,1.4,65,–
1.296,1.289,1.32,1.301,COc1c(-c2nc(C)c(-c3cccnc3)[nH]2)cc2nc(O)[nH]c2c1Cl,0.79,17,–
